Experimental findings from ChEMBL document CHEMBL3797173, “Synthesis, anticancer activity, and SAR analyses of compounds containing the 5:7-fused 4,6,8-triaminoimidazo[4,5-e][1,3]diazepine ring system” (Bioorg Med Chem, 2016) are described below.

A short description of assay [1]: Anticancer activity against human OVCAR3 cells incubated for 72 hrs by WST1 assay. Type of assay: functional, cell-based, OVCAR-3. Put shortly: (§1)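 Cells (0.5–1.7x10³ per well) seeded in RPMI + 10% FBS the day before dosing. Endpoint: WST-1 reagent added, 4 h further incubation at 37 °C, 5% CO₂, then absorbance read at 450–690 nm. IC50 derived from these readouts.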
On the technique in general: Tetrazolium assays rely on reduction of a dye to a coloured formazan, in cell work by metabolically active cells.

A further assay deals with MDA-MB-231. The experiment in a line: Anticancer activity against human MDA-MB-231 cells incubated for 72 hrs by WST1 assay. It counts as functional, cell-based. In short, it runs like this: as §1
A further assay concerns MCF7. The experiment in a line: Anticancer activity against human MCF7 cells incubated for 72 hrs by WST1 assay. Type of assay: functional, cell-based. Put shortly: as §1
A short description of assay [2]: Anticancer activity against human H460 cells incubated for 72 hrs by WST1 assay. It counts as functional, cell-based, NCI-H460. Put shortly: as §1
Assay [3] in a line: Anticancer activity against human PC3 cells incubated for 72 hrs by WST1 assay. Type of assay: functional, cell-based, PC-3. Put shortly:
as §1

The next assay has as its system A549. The experiment in a line: Anticancer activity against human A549 cells incubated for 72 hrs by WST1 assay. Type of assay: functional, cell-based. In short, it runs like this: as §1
The mark [4] stands for this setting: Homo sapiens, OVCAR-3, 72 h, read-out: IC50.
The mark [5] stands for this setting: Homo sapiens, MDA-MB-231, 72 h, read-out: IC50.
[6] abbreviates: Homo sapiens, MCF7, 72 h, read-out: IC50.
The mark [7] stands for this setting: Homo sapiens, NCI-H460, 72 h, read-out: IC50.
Where [8] appears, read: Homo sapiens, PC-3, 72 h, read-out: IC50.
The mark [9] stands for this setting: Homo sapiens, A549, 72 h, read-out: IC50.

Usually IC50 stands for the concentration that inhibits the measured activity by half. Consider `CCCCCCCC/N=c1\nc(N)c2nc[nH]c2c(N)n1`, for which the IC50 result (in assay [1] (ovcar-3); in the assay with MDA-MB-231 (mda-mb-231); in the assay with MCF7 (mcf7); in assay [2] (nci-h460); in assay [3] (pc-3); with A549 (a549)) was “Not Active” throughout.

For the compound `CCCCCCCCCC/N=c1\nc(N)c2ncn(Cc3ccccc3)c2c(N)n1`, the IC50 in assay [1] (setting [4]) stood at 3.95 µM; in the assay with MDA-MB-231 (setting [5]), 2.05 µM; in the assay with MCF7 (setting [6]), 1.4 µM; in assay [2] (setting [7]), 3.2 µM; in assay [3] (setting [8]), 5.15 µM; in the assay on A549 (setting [9]), 1.8 µM.

Turning to `CC/N=c1\nc(N)c2nc[nH]c2c(N)n1`, the IC50 result is “Not Active” in assay [1] (ovcar-3); “Not Active” in the assay with MDA-MB-231 (mda-mb-231); greater than 100 µM in the assay with MCF7 (setting [6]); 22 µM in assay [2] (setting [7]); greater than 100 µM in assay [3] (setting [8]); 38 µM with A549 (setting [9]).

Regarding `CCCCCCCC/N=c1\nc(N)c2ncn(Cc3ccc(F)cc3)c2c(N)n1`, the half-inhibitory concentration (IC50) in assay [1] (setting [4]) amounted to 4.3 µM; in the assay with MDA-MB-231 (setting [5]), 3.6 µM; in the assay with MCF7 (setting [6]), 3 µM; in assay [2] (setting [7]), 4.7 µM; in assay [3] (setting [8]) it was 3.8 µM; with A549 (setting [9]) it was 5.9 µM.

`Nc1n/c(=N\CCCCc2ccccc2)nc(N)c2c1ncn2Cc1ccccc1`: the IC50 in assay [1] (setting [4]) was 37.3 µM; in the assay on MDA-MB-231 (setting [5]), 16.6 µM; with MCF7 (setting [6]), 8.8 µM; in assay [2] (setting [7]), 18.8 µM; in assay [3] (setting [8]), greater than 75 µM; in the assay with A549 (setting [9]) it was 15.3 µM.

`CCCCCCCC/N=c1\nc(N)c2ncn(Cc3ccccc3)c2c(N)n1`: the IC50 came to 4.98 µM in assay [1] (setting [4]); 4.75 µM in the assay on MDA-MB-231 (setting [5]); 4.55 µM in the assay with MCF7 (setting [6]); 7.45 µM in assay [2] (setting [7]); 5.93 µM in assay [3] (setting [8]); 3.83 µM in the assay on A549 (setting [9]).

For `Nc1n/c(=N\CCc2ccccc2)nc(N)c2c1ncn2Cc1ccccc1`, the IC50 in assay [1] (setting [4]) came out at 31.7 µM; with MDA-MB-231 (setting [5]), 17.9 µM; in the assay on MCF7 (setting [6]), 10.4 µM; in assay [2] (setting [7]), 36.6 µM; in assay [3] (setting [8]), 13.1 µM; with A549 (setting [9]) it was 20.4 µM.

In the case of `CCCCCCCCCCCCCCCCCC/N=c1\nc(N)c2ncn(Cc3ccccc3)c2c(N)n1`, the IC50 in assay [1] (setting [4]) was 4.95 µM; in the assay with MDA-MB-231 (setting [5]), 5.4 µM; in the assay with MCF7 (setting [6]) it was 8.3 µM; in assay [2] (setting [7]) it was 5.4 µM; in assay [3] (setting [8]), 5.45 µM; with A549 (setting [9]), 5.3 µM.

Take `CCCCCCCCCCCCCC/N=c1\nc(N)c2ncn(Cc3ccccc3)c2c(N)n1`: the IC50 worked out at 5.5 µM in assay [1] (setting [4]); 5.85 µM with MDA-MB-231 (setting [5]); 4.1 µM with MCF7 (setting [6]); 6.75 µM in assay [2] (setting [7]); 4.2 µM in assay [3] (setting [8]); 4.25 µM with A549 (setting [9]).

For `CCCCCCCCCCCCCCCCCC/N=c1\nc(N)c2nc[nH]c2c(N)n1`, the IC50 in assay [1] (setting [4]) is 3.1 µM; with MDA-MB-231 (setting [5]) it was 1.43 µM; with MCF7 (setting [6]), 3.53 µM; in assay [2] (setting [7]), 1.75 µM; in assay [3] (setting [8]), 2.61 µM; in the assay with A549 (setting [9]) it was 1.85 µM.

As for `CCCCCCCC/N=c1\nc(N)c2ncn(Cc3ccc(OC)cc3)c2c(N)n1`, the IC50 was 3.75 µM in assay [1] (setting [4]); 2.55 µM in the assay on MDA-MB-231 (setting [5]); 3.8 µM in the assay with MCF7 (setting [6]); 4.2 µM in assay [2] (setting [7]); 5.9 µM in assay [3] (setting [8]); 5.7 µM with A549 (setting [9]).
